Here are results for two compounds from ChEMBL document CHEMBL3860103, “Antibacterial and Antibiofilm Activity of Cationic Small Molecules with Spatial Positioning of Hydrophobicity: An in Vitro and in Vivo Evaluation” (J Med Chem, 2016).

Data set [1] in a line: Induction of membrane hydration changes in Laurdan dye containing DPPG:DPPE (88:12) liposomes assessed as reduction in general polarization at 25 to 100 ug/ml by luminescence spectrometry. The data set is classed as physicochemical. In a few lines: (§1)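 Liposomes of 0.5 mM DPPG:DPPE (88:12) or 0.5 mM DPPC with Laurdan (lipid:dye 100:1), hydrated in PBS pH 7.4, 10 freeze–thaw cycles, sonicated 15 min at 70 °C. Compounds added in PBS (lipid:compound 7.4:1), tested at 25, 50, 100 µg/mL; emission at 440 and 490 nm (ex 350 nm), 37 °C. GP = (I440−I490)/(I440+I490).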

Data set [2] deals with Escherichia coli. Kind of data set: Induction of membrane permeabilization in Escherichia coli at 32 ug/ml after 0 to 20 mins by propidium iodide dye based assay. The data set is classed as functional. In a few lines: (§2)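 Membrane permeabilization of S. aureus or E. coli followed as increase in propidium iodide fluorescence after adding compounds at 32 µg/mL.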
Data set [3] deals with Mus musculus. Kind of data set: Toxicity in topically dosed mouse assessed as induction of less fur appearance at 200 mg/kg after 14 days by OECD425 guidelines based method. To be noted: in vivo, topical_or_ocular, 336 h. Format: organism-based.
A short description of data set [4]: Toxicity in HEK293 cells assessed as induction of cell death at 64 ug/ml incubated for 24 hrs by calcein AM and propidium iodide dye based fluorescence microscopy. To be noted: human, hek293, 24 h. The gist of the method:
(§3)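 HEK 293 cells seeded ~10^4 cells/well, treated with compounds for 24 h (16, 32 or 64 µg/mL); 0.1% Triton X positive, untreated negative control. Stained with calcein AM (2 µM) and PI (4.5 µM) 15 min at 37 °C, 5% CO2; imaged by fluorescence microscopy, 20X objective.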

The test system of data set [5] is Staphylococcus aureus. Kind of data set: Induction of membrane depolarization in Staphylococcus aureus at 32 ug/ml after 0 to 20 mins by […] dye based assay. Format: functional. The gist of the method: (§4)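 Membrane-potential dye DiSC3(5) taken up by S. aureus or E. coli; depolarization followed as rise in dye fluorescence after adding compounds at 32 µg/mL.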

Data set [6] can be described thus: Selectivity index, ratio of HC50 for induction of hemolysis in human RBC to MIC for Escherichia coli.
Data set [7] can be described thus: Toxicity in HEK293 cells assessed as cell density level at 16 ug/ml incubated for 24 hrs by calcein AM and propidium iodide dye based fluorescence microscopy. The note with it: human, hek293, 24 h. The gist of the method: as §3
The test system of data set [8] is Escherichia coli. Kind of data set: Induction of membrane depolarization in Escherichia coli at 32 ug/ml after 0 to 20 mins by […] dye based assay. Format: functional. In a few lines:
as §4

The test system of data set [9] is Escherichia coli. Kind of data set: Antibacterial activity against Escherichia coli incubated for 24 hrs. The data set is classed as functional. In a few lines:
(§5)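 Broth microdilution: 6 h cultures diluted to ~10^5 CFU/mL in medium; compounds 2-fold serially diluted in water, mixed 1:3 with bacterial suspension. Incubated 24 h, 37 °C; OD600 read. MIC = concentration with OD similar to medium-only control. Triplicate wells, experiments repeated at least twice.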

Data set [10] is described as follows: Toxicity in HEK293 cells assessed as induction of cell death at 32 ug/ml incubated for 24 hrs by calcein AM and propidium iodide dye based fluorescence microscopy. The note with it: human, hek293, 24 h. In a few lines:
as §3

For data set [11], the system named is Staphylococcus aureus. Kind of data set: Antibacterial activity against Staphylococcus aureus incubated for 24 hrs. The data set is classed as functional. The gist of the method: as §5
The test system of data set [12] is Mus musculus. Kind of data set: Toxicity in topically dosed mouse assessed as induction of skin darkening at 200 mg/kg after 14 days by OECD425 guidelines based method. Format: organism-based. To be noted: in vivo, topical_or_ocular, 336 h.
For data set [13], the system named is Staphylococcus aureus. Kind of data set: Antibacterial activity against methicillin-resistant Staphylococcus aureus incubated for 24 hrs. Format: functional. The gist of the method: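 MRSA (ATCC 33591) from a 6 h culture (~10^9 CFU/mL), diluted to ~10^5 CFU/mL in medium. Compounds in water, 2-fold serial dilutions, combined with the bacteria at 1:3 by volume and incubated 24 h at 37 °C. OD600 read. MIC is the lowest concentration whose OD matches the media-only control. Triplicate wells; experiments repeated at least twice.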

Data set [14] can be described thus: Selectivity index, ratio of HC50 for induction of hemolysis in human RBC to MIC for Staphylococcus aureus.
Data set [15] can be described thus: Induction of membrane hydration changes in Laurdan dye containing DPPC liposomes assessed as reduction in general polarization at 25 to 100 ug/ml by luminescence spectrometry. Format: physicochemical. The gist of the method:
as §1

Data set [16] is described as follows: Induction of hemolysis in human RBC incubated for 1 hr. The data set is classed as cell-based, Erythrocyte. To be noted: red blood cells. The gist of the method: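 Washed human RBCs from heparinized blood, 5 vol% in PBS, mixed 3:1 with serially diluted compounds; 1 h at 37 °C. Centrifuged; supernatant A540 read. Hemolysis % = (A−A0)/(Atotal−A0)×100, with water as 0% and 0.1 vol% Triton X-100 as full lysis.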

For data set [17], the system named is Staphylococcus aureus. Kind of data set: Induction of membrane permeabilization in Staphylococcus aureus at 32 ug/ml after 0 to 20 mins by propidium iodide dye based assay. The data set is classed as functional. The gist of the method:
as §2

Data set [18] has as its system Staphylococcus aureus. Kind of data set: Induction of biofilm disruption in Staphylococcus aureus after 24 hrs by confocal laser-scanning microscopy. The data set is classed as functional. In a few lines:
(§6)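 Biofilms grown on glass coverslips from ~10^5 CFU/mL: S. aureus in nutrient medium + 1% glucose + 1% NaCl, 24 h; E. coli in M9 + 0.5% glycerol + 0.02% casamino acid, 72 h; stationary, 37 °C. After PBS wash, treated 24 h at 37 °C with 32 µg/mL in the same medium; media-only control. Stained with SYTO 9 (5 µM), imaged by confocal microscopy.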

The subject of data set [19] is Staphylococcus aureus. Kind of data set: Induction of biofilm disruption in Staphylococcus aureus assessed as reduction in log bacterial burden at 32 ug/ml after 24 hrs by confocal laser-scanning microscopy. Format: functional. In a few lines:
(§7)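 Established coverslip biofilms (S. aureus 24 h in nutrient medium + 1% glucose + 1% NaCl; E. coli 72 h in M9 + 0.5% glycerol + 0.02% casamino acid; 37 °C) washed, then exposed to 32 µg/mL for 24 h at 37 °C. Matrix dissolved with trypsin-EDTA, serially diluted, plated on nutrient agar; viability as log10 CFU/mL versus media-only control.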

Data set [20] concerns Mus musculus. Kind of data set: Toxicity in topically dosed mouse assessed as induction of inflammation at 200 mg/kg by OECD425 guidelines based method. Format: organism-based. The note with it: in vivo, topical_or_ocular.
Data set [21] concerns Escherichia coli. Kind of data set: Induction of biofilm disruption in Escherichia coli assessed as reduction in log bacterial burden at 32 ug/ml after 72 hrs by confocal laser-scanning microscopy. The note with it: in the assay text read “after 24 hrs” for “after 72 hrs”. Format: functional. In a few lines: as §7
Data set [22] is described as follows: Toxicity in topically dosed mouse by OECD425 guidelines based method. Format: organism-based. To be noted: in vivo, topical or ocular.
For data set [23], the system named is Staphylococcus aureus. Kind of data set: Induction of biofilm disruption in Staphylococcus aureus assessed as mature biofilm thickness at 32 ug/ml after 24 hrs by SYTO 9 dye based confocal laser-scanning microscopy (reference value: 14 to 18 um). The data set is classed as functional. The gist of the method: as §6
The subject of data set [24] is Escherichia coli. Kind of data set: Induction of biofilm disruption in Escherichia coli assessed as mature biofilm thickness at 32 ug/ml after 24 hrs by SYTO 9 dye based confocal laser-scanning microscopy (reference value: 14 to 18 um). The data set is classed as functional. In a few lines:
as §6

Data set [25] deals with Staphylococcus aureus. Kind of data set: Antibacterial activity against Staphylococcus aureus infected in BALB/c mouse model of superficial skin infection and biofilm formation assessed as reduction in bacterial load in skin at 40 mg/kg applied topically once daily for 4 days and measured 18 hrs after last dose. The data set is classed as functional. The gist of the method:
(§8)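 Female BALB/c mice (6–8 weeks, 18–22 g) made neutropenic with cyclophosphamide i.p. (150 mg/kg, then 100 mg/kg 3 days later), anesthetized, backs shaved, wounded and infected with MRSA ATCC 33591. After 24 h biofilm formation, 40 mg/kg applied topically to wound once daily for 4 days (n = 5/group; untreated control). Skin collected 18 h after last dose for CFU/g; portions formalin-fixed for SEM.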

Data set [26] concerns Staphylococcus aureus. Kind of data set: Antibacterial activity against Staphylococcus aureus infected in BALB/c mouse model of superficial skin infection and biofilm formation assessed as reduction in bacterial load in skin at 40 mg/kg applied topically once daily for 4 days and measured 18 hrs after last dose relative to un-treated control. Format: functional. Also on record: scale not given: the % may be the effect or the level left. The gist of the method:
as §8

Data set [27] deals with Mus musculus. Kind of data set: Toxicity in topically dosed mouse assessed as induction of abnormal skin reaction at 200 mg/kg by OECD425 guidelines based method. Format: organism-based. The note with it: in vivo, topical_or_ocular.
The subject of data set [28] is Staphylococcus aureus. Kind of data set: Antibacterial activity against Staphylococcus aureus infected in BALB/c mouse model of superficial skin infection and biofilm formation assessed as reduction in bacterial load in skin at 40 mg/kg applied topically once daily for 4 days and measured 18 hrs after last dose by FEI field emission scanning electron microscopy relative to un-treated control. The data set is classed as functional, organism-based. The gist of the method:
as §8

The source made the active and inactive calls. Where only a bound is given, the exact number is not on record here.

The term MIC denotes the smallest concentration in the dilution series that meets the test's criterion for growth inhibition. For orientation: HC50 means the concentration that lyses half of the red blood cells. With `CCCCCCCCCCNC(=O)C[N+](C)(C)CCCC[N+](C)(C)CC(=O)NCCCCCCCCCC.[Br-].[Br-]`, the Activity result in [1] is listed as “Active”; in the data set with Mus musculus [3] it was “Toxic”; in data set [4], “Toxic”; in data set [7], “Toxic”; in data set [10], “Toxic”; in the data set with Mus musculus [12] it was “Toxic”. Also, the outcome in [15] was Active. Also, the outcome with Escherichia coli [2], in the data set with Staphylococcus aureus [5], in the data set with Escherichia coli [8] and in the data set on Staphylococcus aureus [17] was Active. For the same compound, the Selectivity Index in [6] and in data set [14] was 30 throughout. The minimal inhibitory concentration (MIC) in the data set on Escherichia coli [9], in the data set with Staphylococcus aureus [11] and in the data set with Staphylococcus aureus [13] was 2 µg/mL in each case. In data set [16], this compound displayed a 50% haemolytic concentration (HC50) at 1 h of 60 µg/mL. Also, the MBEC in the data set on Staphylococcus aureus [18] lay in the range of 31.2 to 62.5 µg/mL.
Broadly, the LD50 is the dose at which mortality reaches 50%. `CCCCCCNC(=O)C[N+](C)(C)CCCCCCCCCCCC[N+](C)(C)CC(=O)NCCCCCC.[Br-].[Br-]`: the Activity entry in data set [1] is “Active”; in data set [4] it was “Non-Toxic”; with Mus musculus [20], “Non-Toxic”; in data set [7], “Non-Toxic”; with Staphylococcus aureus [23] it was 2 - 3 um; in the data set with Escherichia coli [24], 2 - 3 um. Besides, the Activity in the data set on Staphylococcus aureus [25] was 5.3 log10CFU/g; in data set [10], “Non-Toxic”; in the data set on Staphylococcus aureus [26], above 99.999%; in the data set on Mus musculus [27], “Non-Toxic”. Moreover, the outcome in the data set on Escherichia coli [2], with Staphylococcus aureus [5], with Escherichia coli [8], in the data set on Staphylococcus aureus [17] and in the data set with Staphylococcus aureus [28] was Active. In addition, the FC came out at 9.2 in the data set on Staphylococcus aureus [19] and 7.1 in the data set with Escherichia coli [21]. The values for the Selectivity Index in data set [6] and in [14] were 402 and 805, respectively. In data set [22], this compound displayed a 50% lethal dose (LD50) above 200 mg/kg. Also, the figures for the minimal inhibitory concentration (MIC) with Escherichia coli [9], in the data set with Staphylococcus aureus [11] and in the data set with Staphylococcus aureus [13] were 2 µg/mL, 1 µg/mL and 2 µg/mL, respectively. The HC50 at 1 h in [16] was 805 µg/mL. This compound also yielded an MBEC in the data set on Staphylococcus aureus [18] of 31.2 to 62.5 µg/mL.
